Measured values published in ChEMBL document CHEMBL5131497, “Design, Synthesis, and Characterization of TNP-2198, a Dual-Targeted Rifamycin-Nitroimidazole Conjugate with Potent Activity against Microaerophilic and Anaerobic Bacterial Pathogens” (J Med Chem, 2022).
≈ marks a conversion by molar mass, not a printed value.

Legend:
Type in all cases: functional
Staphylococcus aureus = experiment: Antibacterial activity against Staphylococcus aureus ATCC 29213
Clostridioides difficile [1] = experiment: Antibacterial activity against Clostridioides difficile ATCC 9689
Helicobacter pylori [2] = experiment: Antibacterial activity against Helicobacter pylori ATCC 700392
In short: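 Agar dilution per CLSI. Wild-type H. pylori ATCC 700392 (CB1531). Drugs prepared from 100× stocks as 2-fold dilutions in Mueller–Hinton agar with aged (≥2 weeks) sheep blood (5% v/v). Combinations were at 1:1 molar ratio. MIC read after 5 days at 35 °C under microaerobic atmosphere from a campylobacter gas-generating system.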

Helicobacter pylori [3] = experiment: Antibacterial activity against rifampicin resistant Helicobacter pylori harboring rpoBL525I/D530N mutant
Clostridioides difficile [4] = experiment: Antibacterial activity against rifampicin-resistant Clostridioides difficile harboring rpoBQ489K mutant
Clostridioides difficile [5] = experiment: Antibacterial activity against Clostridioides difficile BAA 1382

| SMILES | MIC (Staphylococcus aureus) [µg/mL] | MIC (Clostridioides difficile [1]) [ng/mL] | MIC (Helicobacter pylori [2]) [µg/mL] | MIC (Helicobacter pylori [3]) [µg/mL] | MIC (Clostridioides difficile [4]) [µg/mL] | MIC (Clostridioides difficile [5]) [ng/mL] |
| --- | --- | --- | --- | --- | --- | --- |
| C[C@]1(COc2ccc(N3CCC(Oc4ccc(OC(F)(F)F)cc4)CC3)cc2)Cn2cc([N+](=O)[O-])nc2O1 | > 32 | > 16000 | 2 (≈ 3.74 µM) | – | – | – |
| CO[C@H]1/C=C/O[C@@]2(C)Oc3c(C)c(O)c4c(=O)c(c5oc6cc(N7CCN(CCn8c([N+](=O)[O-])cnc8C)CC7)cc(O)c6nc-5c4c3C2=O)NC(=O)/C(C)=C\C=C\[C@H](C)[C@H](O)[C@@H](C)[C@@H](O)[C@@H](C)[C@H](OC(C)=O)[C@@H]1C | < 0.03 | 2 (≈ 0.00193 µM) | 0.004 (≈ 0.00385 µM) | 0.5 (≈ 0.482 µM) | 2 (≈ 1.93 µM) | 1 (≈ 0.000963 µM) |
| CO[C@H]1/C=C/O[C@@]2(C)Oc3c(C)c(O)c4c(O)c(c(/C=N/N5CCN(CCn6c([N+](=O)[O-])cnc6C)CC5)c(O)c4c3C2=O)NC(=O)/C(C)=C\C=C\[C@H](C)[C@H](O)[C@@H](C)[C@@H](O)[C@@H](C)[C@H](OC(C)=O)[C@@H]1C | 0.03 (≈ 0.0312 µM) | 2 (≈ 0.00208 µM) | 0.25 (≈ 0.26 µM) | 2 (≈ 2.08 µM) | 2 (≈ 2.08 µM) | 0.5 (≈ 0.00052 µM) |
| CO[C@H]1/C=C/O[C@@]2(C)Oc3c(C)c(O)c4c(O)c(c5c(nc6ccc(CCC(=O)N7CCN(CCn8c([N+](=O)[O-])cnc8C)CC7)cn65)c4c3C2=O)NC(=O)/C(C)=C\C=C\[C@H](C)[C@H](O)[C@@H](C)[C@@H](O)[C@@H](C)[C@H](OC(C)=O)[C@@H]1C | – | 4 (≈ 0.00376 µM) | 1 (≈ 0.939 µM) | > 8 | 4 (≈ 3.76 µM) | 4 (≈ 0.00376 µM) |
| CO[C@H]1/C=C/O[C@@]2(C)Oc3c(C)c(O)c4c(O)c(c(N5CCN(C(=O)CO[C@@H]6COc7nc([N+](=O)[O-])cn7C6)CC5)c(O)c4c3C2=O)NC(=O)/C(C)=C\C=C\[C@H](C)[C@H](O)[C@@H](C)[C@@H](O)[C@@H](C)[C@H](OC(C)=O)[C@@H]1C | 2 (≈ 1.99 µM) | – | 4 (≈ 3.97 µM) | – | – | – |

The next lines start with results.

| MIC (Staphylococcus aureus) [µg/mL] | MIC (Clostridioides difficile [1]) [ng/mL] | MIC (Helicobacter pylori [2]) [µg/mL] | SMILES | MIC (Helicobacter pylori [3]) [µg/mL] | MIC (Clostridioides difficile [4]) [µg/mL] | MIC (Clostridioides difficile [5]) [ng/mL] |
| --- | --- | --- | --- | --- | --- | --- |
| 0.008 (≈ 0.00831 µM) | 1 (≈ 0.00104 µM) | 0.25 (≈ 0.26 µM) | CO[C@H]1/C=C/O[C@@]2(C)Oc3c(C)c(O)c4c(O)c(c(N5CCN(CC6(C)Cn7cc([N+](=O)[O-])nc7O6)CC5)c(O)c4c3C2=O)NC(=O)/C(C)=C\C=C\[C@H](C)[C@H](O)[C@@H](C)[C@@H](O)[C@@H](C)[C@H](OC(C)=O)[C@@H]1C (some centres undefined) | – | – | – |
| < 0.008 | 30 (≈ 0.0259 µM) | 0.06 (≈ 0.0518 µM) | CO[C@H]1/C=C/O[C@@]2(C)Oc3c(C)c(O)c4c(=O)c(c5oc6cc(N7CCN(c8ccc(OCC9(C)Cn%10cc([N+](=O)[O-])nc%10O9)cc8)CC7)cc(O)c6nc-5c4c3C2=O)NC(=O)/C(C)=C\C=C\[C@H](C)[C@H](O)[C@@H](C)[C@@H](O)[C@@H](C)[C@H](OC(C)=O)[C@@H]1C (some centres undefined) | – | – | – |
| < 0.004 | – | 0.25 (≈ 0.237 µM) | CO[C@H]1/C=C/O[C@@]2(C)Oc3c(C)c(O)c4c(O)c(c(N5CCN(Cc6ccc(OCC7Cn8cc([N+](=O)[O-])nc8O7)cc6)CC5)c(O)c4c3C2=O)NC(=O)/C(C)=C\C=C\[C@H](C)[C@H](O)[C@@H](C)[C@@H](O)[C@@H](C)[C@H](OC(C)=O)[C@@H]1C (some centres undefined) | – | – | – |
| < 0.015 | 0.25 (≈ 0.000267 µM) | 0.06 (≈ 0.0642 µM) | CO[C@H]1/C=C/O[C@@]2(C)Oc3c(C)c(O)c4c(O)c(c(N5CCN(CCn6c([N+](=O)[O-])cnc6C)CC5)c(O)c4c3C2=O)NC(=O)/C(C)=C\C=C\[C@H](C)[C@H](O)[C@@H](C)[C@@H](O)[C@@H](C)[C@H](OC(C)=O)[C@@H]1C | – | – | 0.25 (≈ 0.000267 µM) |
| 0.015 (≈ 0.0157 µM) | – | 0.06 (≈ 0.0626 µM) | CO[C@H]1/C=C/O[C@@]2(C)Oc3c(C)c(O)c4c(c3C2=O)C2=NC3(CCN(CC5Cn6cc([N+](=O)[O-])nc6O5)CC3)NC2=C(NC(=O)/C(C)=C\C=C\[C@H](C)[C@H](O)[C@@H](C)[C@@H](O)[C@@H](C)[C@H](OC(C)=O)[C@@H]1C)C4=O (some centres undefined) | – | – | – |
| < 0.008 | 8 (≈ 0.00748 µM) | 0.5 (≈ 0.468 µM) | CO[C@H]1/C=C/O[C@@]2(C)Oc3c(C)c(O)c4c(O)c(c(N5CCN(Cc6ccc(CO[C@@H]7COc8nc([N+](=O)[O-])cn8C7)cc6)CC5)c(O)c4c3C2=O)NC(=O)/C(C)=C\C=C\[C@H](C)[C@H](O)[C@@H](C)[C@@H](O)[C@@H](C)[C@H](OC(C)=O)[C@@H]1C | – | – | – |
